From PubChem
Plk1 PBD FP = Plk1 polo box domain binding inhibitors, primary screen, biochemical, fluorescence polarization; Serine/threonine-protein kinase PLK1 (Homo sapiens), P53350; Plk1 PBD phosphopeptide binding; inhibition, %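 (tested at about 20 µM)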; actives 0.13% (n = 97,000); AID 693, 2007; in the data active means inhibition above about 34%, passing the limit was not always enough
HIV Rev-RRE inh = HIV-1 Rev-RRE binding inhibitors, primary screen, biochemical, FRET, protein-RNA interaction; P05866; Rev peptide-RRE RNA binding; inhibition, % at 8 µM; actives 0.79% (n = 97,000); AID 704, 2007;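 active means inhibition above the screen-wide mean plus 3 SD, cut at about 35% in these data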
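Test system: Cy5-tagged RRE RNA duplex with fluorescein-tagged Rev peptide | Read-out: % inhibition of FRET ratio versus controls | Probe or stimulus: Labelled Rev peptide | Incubation: 5 min RNA-compound premix plus 15 min binding step, 25 °C | Technique: FRET fluorescence readout | Benchmarks: DMSO low control, neomycin B high control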
PLK1 kinase inh = human PLK1 kinase inhibitors, primary screen, biochemical, TR-FRET. inhibition, % at 10 µM. recombinant PLK1 kinase, TR-FRET peptide phosphorylation. actives 0.53% (n = 97,000);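 active means inhibition of 50% or more in the single-concentration screen; inactive means inhibition below 50%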
LYP inh 2 = PTPN22 phosphatase inhibitors, primary screen, biochemical, DiFMUP fluorescence, 2 µM. Tyrosine-protein phosphatase non-receptor type 22 (Homo sapiens), Q9Y2R2. recombinant LYP catalytic domain. inhibition, % at 2 µM. actives 0.21% (n = 96,000);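 active means inhibition at 2 µM at or above a set limit, the screen mean plus 3 SD, cut at about 24% in these data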
DAT uptake mod = changed hDAT dopamine uptake under cocaine IC80, either direction, primary screen, cocaine antagonist project, cell-based, LLC-PK1 hDAT, [14C]-dopamine uptake, MLSMR | Sodium-dependent dopamine transporter (Homo sapiens), Q01959 | LLC-PK1 hDAT cells, [14C]-dopamine uptake with cocaine IC80; actives deviate in either direction | B-score at 10 µM | actives 1.3% (n = 110,000) | AID 449768, 2010;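 active means Z score or B-score, a plate-position-corrected score, falls beyond the plate's 99.7% confidence bounds, in either direction; inactive means both scores lie inside the 99.7% bounds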
Target sequence (Q01959 whole entry, looked up): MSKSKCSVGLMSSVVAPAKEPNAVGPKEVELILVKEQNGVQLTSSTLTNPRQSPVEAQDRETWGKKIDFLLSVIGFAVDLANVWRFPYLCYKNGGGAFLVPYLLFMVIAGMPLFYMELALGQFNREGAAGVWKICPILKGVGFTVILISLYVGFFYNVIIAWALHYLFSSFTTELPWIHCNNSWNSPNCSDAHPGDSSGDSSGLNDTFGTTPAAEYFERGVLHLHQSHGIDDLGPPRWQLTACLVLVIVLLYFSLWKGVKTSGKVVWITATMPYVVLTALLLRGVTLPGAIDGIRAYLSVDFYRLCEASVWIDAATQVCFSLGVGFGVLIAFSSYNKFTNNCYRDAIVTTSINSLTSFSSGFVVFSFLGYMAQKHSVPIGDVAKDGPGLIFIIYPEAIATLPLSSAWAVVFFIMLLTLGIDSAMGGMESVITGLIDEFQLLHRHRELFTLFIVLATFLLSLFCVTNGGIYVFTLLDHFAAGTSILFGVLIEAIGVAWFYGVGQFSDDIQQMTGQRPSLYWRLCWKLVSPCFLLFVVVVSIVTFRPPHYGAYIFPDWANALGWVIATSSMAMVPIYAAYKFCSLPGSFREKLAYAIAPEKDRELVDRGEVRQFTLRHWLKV
PTPN22 act = LYP phosphatase activators, primary screen, biochemical, DiFMUP fluorescence, 2 µM; actives 0.11% (n = 96,000); activation, % at 2 µM; recombinant LYP; 0 = plate median, 100 = signal doubled;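 active means activation at 2 µM above a set limit, the mean plus 5 SD, cut at about 37% in these data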
A number is an active result; – = inactive; · = not tested or not shown; [ ] = remark or other dose. A selection: hits, their analogues and other compounds. The true share with any hit is near 2.7%.

SMILES	Plk1 PBD FP	HIV Rev-RRE inh	PLK1 kinase inh	LYP inh 2	DAT uptake mod	PTPN22 act
c1ccc(-c2nnc(CN3CCCc4ccccc43)o2)cc1	–	84[fluorescence artefact?]	–	–	–	–
CCOc1ccc(C2C=C(c3ccc(C)cc3)Nc3nnnn32)cc1 (stereo not given)	–	39	–	–	–	–
Cc1c(Cl)cccc1NC(=O)c1cccc(OC(F)F)c1	–	–	–	–	–	–
COC(=O)c1ccccc1NC(=O)c1cc2ncc(Br)cn2n1	–	–	–	–	-2.35	–
CN(C(=O)COc1cc(=O)n(C)c2ccccc12)c1ccc(Cl)cc1	–	–	–	–	–	–
COc1cc2c(cc1NC(=O)CC1SC(N3CCCC3)=NC1=O)oc1ccccc12 (stereo not given)	–	–	–	–	-8.3	–
O=C(CCN1CCN(c2ccc(Cl)cc2)CC1)Nc1nccs1	–	–	62	–	–	–
Cn1c(SCC2CCCCC2)nnc1-c1ccncc1	·	·	·	·	-7.9	·
O=C1CC(/C=C/c2ccco2)=Nc2ccccc2N1	–	41	–	–	–	–
CCO[C@H]1OC(C(=O)N2CCN(C)CC2)=C[C@@H](C2CC2)[C@@H]1CCCO	·	·	·	·	–	·
COc1cc(C(=O)n2nc(C)cc2C)ccc1O	–	–	–	–	–	–
COc1ccc(OC)c(/C=N\NC(=O)CSc2nnc(CCCc3ccc(OC)c(C)c3)o2)c1	–	–	–	–	–	–
CCOC(=O)c1ccc(Nc2nc(-c3cccnc3)nc3ccccc23)cc1	–	–	–	–	–	–
CC1=C(C#N)C(Nc2ccc(C)cn2)(C(F)(F)F)C(=O)N1 (stereo not given)	–	–	–	–	–	–
O=C(Nc1ccc(F)cc1F)c1cc2ncc(Br)cn2n1	–	–	–	–	–	–
Nc1nnnn1/N=C/c1ccccc1OCc1ccccc1	–	–	–	–	–	–
CC(C(=O)O)N1C(=O)/C(=C/C=C/c2ccco2)SC1=S (stereo not given)	–	–	–	25.2	–	–
CCC(C)c1ccc(NC(=O)CSc2nncn2N)cc1 (stereo not given)	–	–	–	–	–	–
CCn1c(C)c(C(C)=O)c(N2CCN(c3ccccc3)CC2)nc1=S	–	42	–	–	–	–
c1ccc(Cn2nnnc2C(c2cccnc2)N2CCN(c3ccccc3)CC2)cc1 (stereo not given)	–	–	–	–	–	–
S=C(Nc1ccccc1)N1CCCCCC1	–	–	–	–	-8.4	–
Cc1cccc2cc(CN(Cc3ccccc3)C(=O)c3cccc(F)c3)c(Cl)nc12	–	–	–	–	–	–
CC(=O)Oc1ccc(OC(C)=O)c(SCCCCCN2CCOCC2)c1	–	–	–	–	–	–
COc1ccccc1OCC(=O)Nc1sc2c(c1C(=O)NCC1CCCO1)CCC2 (stereo not given)	–	–	–	–	–	–
O=c1c2cnn(-c3ccccc3)c2ncn1Cc1ccccn1	–	–	–	–	–	–
SMILES	Plk1 PBD FP	HIV Rev-RRE inh	PLK1 kinase inh	LYP inh 2	DAT uptake mod	PTPN22 act
C=CCn1c(CCNC(=O)c2ccccc2F)nnc1SCC(=O)Nc1nc2ccccc2s1	–	–	–	–	–	–
CCOc1ccc(N(CC(=O)NCc2ccc(F)cc2)S(=O)(=O)c2c(C)noc2C)cc1	–	–	67	·	–	·
CCn1c(=O)c(C(=O)NCc2cccnc2)c(O)c2ccccc21	–	–	–	–	-8.39	–
N#Cc1c(NC(=O)CSc2nnc(-c3ccncc3)n2CC2CCCO2)sc2c1CCCC2 (stereo not given)	–	–	–	–	–	–
NC(=O)c1sc2cc(C(F)(F)F)cnc2c1-c1cccs1	–	–	56.9	–	–	–
Cn1c(C(=O)Nc2ccc3c(c2)OCCO3)cc2sccc21	–	–	–	–	2.2	–
Cc1cccc(CN2C(=O)N/C(=C/c3ccc(C)s3)C2=O)c1	–	58	–	–	–	–
COc1cc(O)oc1C=Nc1ccc(Oc2ccccc2)cc1	–	–	–	–	–	–
CC(C)=CCCC1(C)C=Cc2c(c(C)cc3c2[nH]c2cc(O)ccc23)O1 (stereo not given)	·	·	·	·	–	·
CCOc1ccc(N(CC(=O)NCc2cccs2)S(=O)(=O)c2c(C)noc2C)cc1	–	–	–	–	–	–
COc1ccc(Br)cc1C(=O)Nc1ccccc1-c1ccccc1	–	–	–	–	–	–
Nn1cnnc1SCC(=O)Nc1ccc(C2CCCCC2)cc1	·	·	·	·	1.3	·
Clc1ccc(CN2CCN(c3ncnc4scc(-c5cccs5)c34)CC2)cc1	–	–	62.2	–	–	–
CCC(=O)Oc1c(-c2ccccc2)c2nc3ccccc3nc2c2ccccc12	–	111.5[fluorescence artefact?]	–	–	·	–
CCOC(=O)c1cn(-c2ccc(F)c(F)c2F)c2c(F)c(F)c(F)cc2c1=O	–	–	–	–	–	–
COc1cccc(Nc2nc(-c3sc(N)nc3C)cs2)c1	–	–	–	–	2.2	–
Clc1ccc(C2=Nn3c(nnc3-c3cc(-c4ccccc4)n[nH]3)SC2)cc1	–	–	–	28	–	–
CCOC(=O)Cc1csc(NC(=O)c2cccnc2)n1	–	–	–	–	–	–
CCSCCOC(=O)C1=C(C)NC(=O)NC1c1ccc2c(c1)OCO2 (stereo not given)	–	–	–	–	–	–
CCN(CC)c1ccc(N=Cc2ccc(N(CC)CC)cc2O)cc1	–	96.0[fluorescence artefact?]	–	–	–	–
Cc1c(Br)c([N+](=O)[O-])nn1CC(=O)NCc1cccnc1	–	–	–	–	–	–
Cc1nc(N2CCN(C)CC2)[nH]c(=O)c1Cc1cccc2ccccc12	–	–	–	–	2.5	–
COc1cccc(-n2c(SCC(N)=O)nnc2-c2c[nH]c3ccccc23)c1	–	–	67.8	·	–	·
CCC(C(=O)NCc1ccc(F)cc1)N(Cc1ccco1)C(=O)c1snc(C(N)=O)c1N (stereo not given)	–	–	–	–	4.26	–
COc1ccc2cc(CCNC(=O)c3c(-c4ccccc4Cl)noc3C)c(=O)[nH]c2c1	·	·	·	·	–	·
COc1ccc(-n2c(=O)c3c4c(sc3n3c(C)nnc23)CC(C)CC4)cc1 (stereo not given)	–	–	–	–	·	–
COC(=O)COc1ccc(S(=O)(=O)NCc2ccco2)cc1Cl	–	–	–	–	–	–
